The target of assay [1] is High affinity 3',5'-cyclic-AMP phosphodiesterase 7A (Homo sapiens, UniProt Q13946). As to the kind of experiment: Inhibition of human recombinant PDE7A1 expressed in baculovirus infected insect Sf21 cells after 30 mins by scintillation proximity assay. An outline of the steps: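 Full-length human recombinant PDE7A1 produced in baculovirus-infected Sf21 cells. SPA read-out with [3H]-cAMP at 20 nM in 80 mM Tris/10 mM MgSO4, pH 7.4. Reaction run 30 min at 37 °C before bead addition and scintillation counting. Background measured without enzyme. IC50 derived.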
For orientation: In a scintillation proximity assay essentially only radioactivity close to the scintillant gives light.

For assay [2], the species on record is Homo sapiens. Nature of the assay: Selectivity ratio of IC50 for human recombinant PDE4A4 to IC50 for human recombinant PDE7A1. In outline: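 Ratio of IC50 values for the two enzymes. PDE4A4 run at 500 nM [3H]-cAMP with a 10 µM rolipram background; PDE7A1 run at 20 nM [3H]-cAMP with a no-enzyme background. Both used full-length human enzymes from Sf21 cells, 30 min at 37 °C, pH 7.4 Tris/MgSO4, SPA read-out.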

Assay [3] concerns the target 3',5'-cyclic-AMP phosphodiesterase 4A (Homo sapiens, UniProt P27815). Nature of the assay: Inhibition of human recombinant PDE4A4 expressed in baculovirus infected insect Sf21 cells after 30 mins by scintillation proximity assay. In outline:
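Full-length human recombinant enzyme expressed in baculovirus-infected Sf21 cells. Scintillation proximity assay with 500 nM [3H]-cAMP substrate in 80 mM Tris/10 mM MgSO4, pH 7.4. Incubated 30 min at 37 °C, then SPA beads added and plates counted. Background taken in presence of 10 µM rolipram. IC50 reported.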

Chain of High affinity 3',5'-cyclic-AMP phosphodiesterase 7A (Q13946 whole entry): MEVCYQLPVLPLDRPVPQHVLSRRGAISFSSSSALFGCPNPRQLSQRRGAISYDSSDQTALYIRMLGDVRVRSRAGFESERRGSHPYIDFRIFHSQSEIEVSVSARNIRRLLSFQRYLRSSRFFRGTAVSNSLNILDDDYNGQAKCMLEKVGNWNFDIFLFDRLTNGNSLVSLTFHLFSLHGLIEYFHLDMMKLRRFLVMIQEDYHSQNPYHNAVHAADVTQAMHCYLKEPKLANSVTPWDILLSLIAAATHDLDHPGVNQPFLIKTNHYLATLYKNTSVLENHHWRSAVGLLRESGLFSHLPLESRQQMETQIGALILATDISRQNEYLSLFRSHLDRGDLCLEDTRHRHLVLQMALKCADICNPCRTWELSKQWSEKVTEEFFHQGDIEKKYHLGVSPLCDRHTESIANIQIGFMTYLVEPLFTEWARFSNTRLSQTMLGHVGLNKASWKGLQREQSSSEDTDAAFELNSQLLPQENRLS
Chain of 3',5'-cyclic-AMP phosphodiesterase 4A (P27815 whole entry): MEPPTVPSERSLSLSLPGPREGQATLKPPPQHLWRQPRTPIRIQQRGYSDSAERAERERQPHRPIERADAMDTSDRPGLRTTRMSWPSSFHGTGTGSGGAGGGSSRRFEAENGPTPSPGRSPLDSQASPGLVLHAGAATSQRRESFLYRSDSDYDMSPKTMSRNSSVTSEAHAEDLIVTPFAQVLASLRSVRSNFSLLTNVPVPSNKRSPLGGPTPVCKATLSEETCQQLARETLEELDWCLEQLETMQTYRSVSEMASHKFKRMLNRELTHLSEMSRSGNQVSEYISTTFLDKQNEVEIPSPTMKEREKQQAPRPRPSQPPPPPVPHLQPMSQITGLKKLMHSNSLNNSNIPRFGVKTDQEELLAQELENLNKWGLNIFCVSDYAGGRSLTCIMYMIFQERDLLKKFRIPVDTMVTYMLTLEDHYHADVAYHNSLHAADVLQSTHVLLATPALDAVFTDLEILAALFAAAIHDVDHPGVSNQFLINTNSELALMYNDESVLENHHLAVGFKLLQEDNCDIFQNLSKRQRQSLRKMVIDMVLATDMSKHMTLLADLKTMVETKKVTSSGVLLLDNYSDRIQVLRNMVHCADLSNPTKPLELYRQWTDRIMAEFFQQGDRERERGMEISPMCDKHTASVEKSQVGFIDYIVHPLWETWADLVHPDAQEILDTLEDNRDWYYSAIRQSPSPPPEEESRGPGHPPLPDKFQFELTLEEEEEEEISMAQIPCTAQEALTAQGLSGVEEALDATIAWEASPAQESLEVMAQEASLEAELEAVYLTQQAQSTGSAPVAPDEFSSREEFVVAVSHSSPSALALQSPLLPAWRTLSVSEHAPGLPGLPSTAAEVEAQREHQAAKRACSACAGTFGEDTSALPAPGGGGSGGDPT

As usually defined, the IC50 is the midpoint of a concentration-inhibition curve. As to `NS(=O)(=O)c1ccc(NC(=O)c2cn(Cc3c(F)cccc3Cl)c3ccc(=O)[nH]c3c2=O)cc1`, the results for the concentration for half-maximal inhibition (IC50) in assay [1] and in assay [3] were 20 nM and 385 nM, respectively. In assay [2], the Ratio IC50 is 19.

In the case of `O=C(Nc1ccc(F)cc1)c1cn(Cc2c(F)cccc2F)c2ccc(=O)[nH]c2c1=O`, the IC50 is 179 nM in assay [1] and above 1000 nM in assay [3].

As to `Nc1ccc(NC(=O)c2cn(Cc3c(F)cccc3F)c3ccc(=O)[nH]c3c2=O)cc1`, the IC50 amounted to 104 nM in assay [1] and 477 nM in assay [3].

Turning to `CNC(=O)c1ccc(NC(=O)c2cn(Cc3c(F)cccc3F)c3ccc(=O)[nH]c3c2=O)cc1`, the IC50 in assay [1] was found to be 29 nM; in assay [3], 560 nM.

For the molecule `CC(=O)c1ccc(NC(=O)c2cn(Cc3c(F)cccc3F)c3ccc(=O)[nH]c3c2=O)cc1`, the half-inhibitory concentration (IC50) in assay [1] was 29 nM; in assay [3], above 1000 nM.

With `CC(=O)c1ccc(NC(=O)c2cn(Cc3c(F)cccc3Cl)c3ccc(=O)[nH]c3c2=O)cc1`, the IC50 came out at 18 nM in assay [1] and 161 nM in assay [3]. Further, the Ratio IC50 in assay [2] was 6.

Turning to `COc1cc(NC(=O)c2cn(Cc3c(F)cccc3F)c3ccc(=O)[nH]c3c2=O)cc(OC)c1`, the IC50 in assay [1] is 212 nM; in assay [3], above 1000 nM.

`O=C(O)c1ccc(NC(=O)c2cn(Cc3c(F)cccc3F)c3ccc(=O)[nH]c3c2=O)cc1`: the IC50 in assay [1] came to 200 nM; in assay [3], 1520 nM.

On to `O=C(O)Cc1ccc(NC(=O)c2cn(Cc3c(F)cccc3F)c3ccc(=O)[nH]c3c2=O)cc1`, for which the IC50 in assay [1] was 176 nM; in assay [3] it was above 1000 nM.

As for `O=C(Nc1ccc(N2CCOCC2)cc1)c1cn(Cc2ccccc2Cl)c2ccc(=O)[nH]c2c1=O`, the half-maximal inhibitory concentration (IC50) in assay [1] is 767 nM; in assay [3], above 1000 nM.

`O=C(Nc1ccc(N2CCOCC2)cc1)c1cn(Cc2c(Cl)cccc2Cl)c2ccc(=O)[nH]c2c1=O`: the concentration for half-maximal inhibition (IC50) in assay [1] was 165 nM; in assay [3] it was above 1000 nM.

For `CC(=O)Nc1ccc(NC(=O)c2cn(Cc3c(F)cccc3F)c3ccc(=O)[nH]c3c2=O)cc1`, the IC50 in assay [1] was found to be 24 nM; in assay [3] it was 362 nM.

For the molecule `O=C(Nc1ccc(C(F)(F)F)cc1)c1cn(Cc2c(F)cccc2F)c2ccc(=O)[nH]c2c1=O`, the concentration for half-maximal inhibition (IC50) is 300 nM in assay [1] and above 1000 nM in assay [3].

Regarding `O=C(Nc1ccccc1)c1cn(Cc2c(F)cccc2F)c2ccc(=O)[nH]c2c1=O`, the half-maximal inhibitory concentration (IC50) in assay [1] was found to be 94 nM; in assay [3] it was 1330 nM.

With `O=C(Nc1ccc(C(=O)N2CCOCC2)cc1)c1cn(Cc2c(F)cccc2F)c2ccc(=O)[nH]c2c1=O`, the results for the IC50 in assay [1] and in assay [3] were 188 nM and 1060 nM, respectively.

For `COc1cc(NC(=O)c2cn(Cc3c(Cl)cccc3Cl)c3ccc(=O)[nH]c3c2=O)cc(OC)c1OC`, the half-inhibitory concentration (IC50) turned out to be 88 nM in assay [1] and 979 nM in assay [3].

For `O=C(NCc1ccncc1)c1ccc(NC(=O)c2cn(Cc3c(F)cccc3F)c3ccc(=O)[nH]c3c2=O)cc1`, the half-maximal inhibitory concentration (IC50) worked out at 20 nM in assay [1] and 430 nM in assay [3].

For `COc1cc(NC(=O)c2cn(Cc3c(F)cccc3Cl)c3ccc(=O)[nH]c3c2=O)cc(OC)c1OC`, the IC50 in assay [1] is 33 nM; in assay [3], above 1000 nM.

For `COc1ccc(NC(=O)c2cn(Cc3c(F)cccc3Cl)c3ccc(=O)[nH]c3c2=O)cc1Cl`, the IC50 is 34 nM in assay [1] and above 1000 nM in assay [3].

`O=C(Nc1c(F)cccc1F)c1cn(Cc2c(F)cccc2F)c2ccc(=O)[nH]c2c1=O`: the figures for the IC50 in assay [1] and in assay [3] were above 1000 nM and 219 nM, respectively.

Consider `COc1cc(NC(=O)c2cn(Cc3ccc(F)cc3)c3ccc(=O)[nH]c3c2=O)cc(OC)c1OC`, for which the concentration for half-maximal inhibition (IC50) in assay [1] was 868 nM; in assay [3], above 1000 nM.

Regarding `NC(=O)c1ccc(NC(=O)c2cn(Cc3c(F)cccc3F)c3ccc(=O)[nH]c3c2=O)cc1`, the results for the half-maximal inhibitory concentration (IC50) in assay [1] and in assay [3] were 49 nM and 201 nM, respectively.

As to `CN(C)c1ccc(NC(=O)c2cn(Cc3c(F)cccc3F)c3ccc(=O)[nH]c3c2=O)cc1`, the figures for the IC50 in assay [1] and in assay [3] were 66 nM and 471 nM, respectively.

For the molecule `COc1ccc2c(n1)c(=O)c(C(=O)Nc1ccc(N3CCOCC3)cc1)cn2Cc1c(F)cccc1F`, the concentration for half-maximal inhibition (IC50) in assay [1] and in assay [3] was above 5000 nM each time.

Consider `O=C(Nc1ccc(N2CCOCC2)cc1)c1cn(Cc2ccccc2)c2ccc(=O)[nH]c2c1=O`, for which the IC50 is 712 nM in assay [1] and above 1000 nM in assay [3].

In the case of `COc1ccc(NC(=O)c2cn(Cc3c(F)cccc3F)c3ccc(=O)[nH]c3c2=O)cc1`, the IC50 in assay [1] was 151 nM; in assay [3], above 1000 nM.

For the molecule `O=C(Nc1ccc(S(=O)(=O)Nc2nccs2)cc1)c1cn(Cc2c(F)cccc2Cl)c2ccc(=O)[nH]c2c1=O`, the IC50 worked out at 32 nM in assay [1] and 274 nM in assay [3].

For the molecule `COc1cc(NC(=O)c2cn(Cc3ccccc3Cl)c3ccc(=O)[nH]c3c2=O)cc(OC)c1OC`, the concentration for half-maximal inhibition (IC50) in assay [1] is 178 nM; in assay [3], above 1000 nM.

Take `O=C(Nc1ccc(S(=O)(=O)Nc2nccs2)cc1)c1cn(Cc2c(F)cccc2F)c2ccc(=O)[nH]c2c1=O`: the IC50 in assay [1] was determined as 25 nM; in assay [3], 481 nM.

In the case of `O=C(Nc1ccc(OC(F)F)cc1)c1cn(Cc2c(F)cccc2F)c2ccc(=O)[nH]c2c1=O`, the IC50 in assay [1] was determined as 71 nM; in assay [3], 568 nM.

On to `COc1cc(NC(=O)c2cn(Cc3ccc(F)cc3Cl)c3ccc(=O)[nH]c3c2=O)cc(OC)c1OC`, for which the IC50 in assay [1] is 192 nM; in assay [3] it was above 1000 nM.

With `COc1cc(NC(=O)c2cn(Cc3ccccc3)c3ccc(=O)[nH]c3c2=O)cc(OC)c1OC`, the IC50 in assay [1] is 686 nM; in assay [3] it was above 1000 nM.

Regarding `N#Cc1cccc(NC(=O)c2cn(Cc3c(F)cccc3F)c3ccc(=O)[nH]c3c2=O)c1`, the half-maximal inhibitory concentration (IC50) was 1070 nM in assay [1] and above 1000 nM in assay [3].

Consider `O=C(Nc1ccc(OC(F)(F)F)cc1)c1cn(Cc2c(F)cccc2F)c2ccc(=O)[nH]c2c1=O`, for which the concentration for half-maximal inhibition (IC50) in assay [1] is 90 nM; in assay [3], above 1000 nM.

As to `O=C(Nc1ccc(N2CCOCC2)cc1)c1cn(Cc2ccc(OC(F)(F)F)cc2)c2ccc(=O)[nH]c2c1=O`, the IC50 in assay [1] and in assay [3] was above 1000 nM throughout.

As for `CNC(=O)c1ccc(NC(=O)c2cn(Cc3c(F)cccc3Cl)c3ccc(=O)[nH]c3c2=O)cc1`, the IC50 in assay [1] turned out to be 18 nM; in assay [3], 156 nM.

For the molecule `Cc1ccccc1Cn1cc(C(=O)Nc2ccc(N3CCOCC3)cc2)c(=O)c2[nH]c(=O)ccc21`, the results for the IC50 in assay [1] and in assay [3] were 266 nM and above 1000 nM, respectively.

`O=C(Nc1ccc(N2CCOCC2)cc1)c1cn(Cc2ccc(F)cc2F)c2ccc(=O)[nH]c2c1=O`: the IC50 in assay [1] and in assay [3] was above 1000 nM throughout.

For the molecule `O=C(Nc1ccc(N2CCOCC2)cc1)c1cn(Cc2ccc(F)cc2)c2ccc(=O)[nH]c2c1=O`, the half-inhibitory concentration (IC50) in assay [1] was 2380 nM; in assay [3], above 5000 nM.

Consider `O=C(Nc1ccc(N2CCCCC2)cc1)c1cn(Cc2c(F)cccc2F)c2ccc(=O)[nH]c2c1=O`, for which the half-maximal inhibitory concentration (IC50) in assay [1] was 124 nM; in assay [3], above 1000 nM.

With `O=C(Nc1ccc(O)cc1)c1cn(Cc2c(F)cccc2F)c2ccc(=O)[nH]c2c1=O`, the IC50 in assay [1] was 105 nM; in assay [3], above 1000 nM.

For the molecule `O=C(Nc1ccc(N2CCOCC2)cc1)c1cn(Cc2c(F)cccc2F)c2cccnc2c1=O`, the IC50 came out at 823 nM in assay [1] and 379 nM in assay [3].

`COc1cc(NC(=O)c2cn(Cc3ccccc3F)c3ccc(=O)[nH]c3c2=O)cc(OC)c1OC`: the 50% inhibitory concentration (IC50) in assay [1] is 206 nM; in assay [3] it was above 1000 nM.

Regarding `O=C(Nc1ccc(N2CCOCC2)cc1)c1cn(Cc2cc(F)cc(F)c2)c2ccc(=O)[nH]c2c1=O`, the concentration for half-maximal inhibition (IC50) in assay [1] and in assay [3] was above 1000 nM throughout.

On to `COc1cc(NC(=O)c2cn(Cc3c(F)cccc3F)c3ccc(=O)[nH]c3c2=O)cc(OC)c1OC`, for which the IC50 stood at 18 nM in assay [1] and 516 nM in assay [3].

On to `CNc1ccc(NC(=O)c2cn(Cc3c(F)cccc3F)c3ccc(=O)[nH]c3c2=O)cc1`, for which the half-inhibitory concentration (IC50) amounted to 82 nM in assay [1] and 994 nM in assay [3].

As to `O=C(Nc1ccc(N2CCOCC2)cc1)c1cn(Cc2c(F)cccc2F)c2ccc(=O)[nH]c2c1=O`, the IC50 stood at 22 nM in assay [1] and 506 nM in assay [3].

`NS(=O)(=O)c1ccc(NC(=O)c2cn(Cc3c(F)cccc3F)c3ccc(=O)[nH]c3c2=O)cc1`: the 50% inhibitory concentration (IC50) in assay [1] is 34 nM; in assay [3], 458 nM.

Consider `CS(=O)(=O)c1ccc(NC(=O)c2cn(Cc3c(F)cccc3F)c3ccc(=O)[nH]c3c2=O)cc1`, for which the concentration for half-maximal inhibition (IC50) in assay [1] is 27 nM; in assay [3] it was above 1000 nM.

In the case of `N#Cc1ccc(NC(=O)c2cn(Cc3c(F)cccc3F)c3ccc(=O)[nH]c3c2=O)cc1`, the IC50 in assay [1] is 96 nM; in assay [3], above 1000 nM.

`COc1cc(NC(=O)c2cn(Cc3ccccc3Br)c3ccc(=O)[nH]c3c2=O)cc(OC)c1OC`: the half-maximal inhibitory concentration (IC50) in assay [1] and in assay [3] was above 1000 nM in each case.

For the molecule `CSc1ccc(NC(=O)c2cn(Cc3c(F)cccc3F)c3ccc(=O)[nH]c3c2=O)cc1`, the IC50 is 86 nM in assay [1] and above 1000 nM in assay [3].

`CCN(CC)c1ccc(NC(=O)c2cn(Cc3c(F)cccc3F)c3ccc(=O)[nH]c3c2=O)cc1`: the IC50 in assay [1] amounted to 46 nM; in assay [3], 442 nM.

As to `O=C(Nc1ccc(N2CCOCC2)cc1)c1cn(Cc2c(F)c(F)cc(F)c2F)c2ccc(=O)[nH]c2c1=O`, the results for the IC50 in assay [1] and in assay [3] were 317 nM and 3560 nM, respectively.

In the case of `O=C(Nc1ccc(N2CCOCC2)cc1)c1cn(Cc2ccccc2C(F)(F)F)c2ccc(=O)[nH]c2c1=O`, the half-maximal inhibitory concentration (IC50) in assay [1] and in assay [3] was above 1000 nM each time.
